Shown are actives, neighbours in structure and some others; about 1% of the full set was active somewhere.
PREPL inhibitor – human PREPL enzyme inhibition; 0.68% of 320,000 active; inhibition, % at 5.96 µM; recombinant PREPL, fluorescence polarization activity-based probe; AID 2751; in the data active = inhibition above about 43%;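 note: 0% = enzyme with DMSO and 100% = wells lacking enzyme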
LYPLA1 inh – LYPLA1 (human) inhibition in PME1 counter-screen; O75608; recombinant LYPLA1, FP-Rh probe fluorescence polarization; inhibition, % at 5.9 µM; 0.16% of 320,000 active;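 active = inhibition above the mean of all tested compounds plus 3 SD, set per campaign, cut at about 14% in these data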;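 note: inhibitors block serine hydrolase probe labeling of LYPLA1 so polarization falls; 0% = enzyme with DMSO and 100% = wells lacking LYPLA1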
procasp3 activ – procaspase-3 (human) activation; AID 463141; recombinant procaspase-3 D3A, Ac-DEVD-pNA absorbance 405 nm; 0.11% of 330,000 active; activation, % at 8.5 µM; P42574;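 active = activation above the mean of all tested compounds plus 3 SD, cut at about 21% in these data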;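 note: 0% = DMSO alone and 100% = DMSO wells spiked with extra 5 µM PC-3 D3A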
Target sequence (P42574 whole entry D9A/D28A/D175A): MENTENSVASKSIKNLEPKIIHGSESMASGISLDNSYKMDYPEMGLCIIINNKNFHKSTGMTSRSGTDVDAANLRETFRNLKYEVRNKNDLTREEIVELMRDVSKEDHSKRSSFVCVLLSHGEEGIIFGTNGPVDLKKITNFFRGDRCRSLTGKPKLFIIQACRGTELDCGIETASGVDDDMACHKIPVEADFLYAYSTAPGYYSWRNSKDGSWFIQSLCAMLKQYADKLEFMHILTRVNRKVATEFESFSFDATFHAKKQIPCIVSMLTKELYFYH
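Test system: Procaspase-3 D3A mutant, all three cleavage aspartates alanine | Dosing: Single dose, 8.5 µM nominal compound, 0.8% DMSO | Schedule: 1 h preincubation, 2 h reaction | Technique: 405 nm absorbance of p-nitroaniline, reads at 0 and 120 min | Repeats: One well per compound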
LYPLA2 inh – counter-screen for PME1 inhibitors: inhibitors of human LYPLA2; O95372; recombinant LYPLA2, FP-Rh probe fluorescence polarization; inhibition, % at 5.9 µM; 0.38% of 320,000 active; AID 2177;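 active = inhibition above the screen-wide mean plus 3 SD, limit set per campaign, cut at about 26% in these data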;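 note: 0% = LYPLA2 with DMSO and 100% = wells lacking LYPLA2 enzyme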
proCasp7 act – activates human procaspase-7, counter-screen for procaspase-3 activators | P55210 | recombinant procaspase-7, Ac-DEVD-pNA absorbance 405 nm; D23A/D198A/D206A triple mutant, cannot self-cleave; scale: DMSO 0, 5 µM enzyme 100 | activation, % at 8.5 µM | 0.093% of 330,000 active | AID 463210;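 active = percent activation above the screen-wide mean plus 3 SD, cut at about 25% in these data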
Target sequence (P55210 whole entry D23A/D198A/D206A): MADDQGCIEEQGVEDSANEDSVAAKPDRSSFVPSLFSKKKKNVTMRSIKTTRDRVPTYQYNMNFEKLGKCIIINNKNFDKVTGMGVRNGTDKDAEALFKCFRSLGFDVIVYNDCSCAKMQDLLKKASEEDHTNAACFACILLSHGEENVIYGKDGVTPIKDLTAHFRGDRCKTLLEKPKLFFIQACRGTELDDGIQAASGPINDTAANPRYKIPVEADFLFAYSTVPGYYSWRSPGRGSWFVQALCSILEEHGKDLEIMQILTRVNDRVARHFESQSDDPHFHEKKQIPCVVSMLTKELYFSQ
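Material: Procaspase-7 triple mutant (PC-7 D3A) | Quantity: 2 µM procaspase-7 mutant as dispensed | Reagent: DEVD-pNA substrate | Times: 1 h preincubation, 2 h reaction | Technique: 405 nm absorbance of p-nitroaniline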
PC3 dual counter – activates human procaspase-3, dual activator counter-screen | 290 tested, under 10 active | activation, % at 8.5 µM | AID 493114 | shares compounds with proCasp7 act | recombinant PC-3 D3A, Ac-DEVD-pNA absorbance 405 nm; aspartates 9, 28, 175 changed to alanine; 100% = enzyme control;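 active = mean percent activation across triplicates above a set limit taken from the earlier primary procaspase-3 screen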;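 note: 0% = DMSO wells and 100% = DMSO wells with 5 µM added PC-3 D3A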
PC7 dual conf – activates human procaspase-7, confirming dual procaspase activators; recombinant procaspase-7, Ac-DEVD-pNA absorbance 405 nm; D23A/D198A/D206A mutant that cannot self-cleave; shares compounds with proCasp7 act; AID 493115; activation, % at 8.5 µM; 290 tested, under 10 active;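 active = mean activation above a set limit carried over from the earlier primary screen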;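 note: 0% = DMSO only and 100% = DMSO with added 5 µM PC-7 enzyme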
An asterisk follows results filed as active; . = no result shown.

SMILES | PREPL inhibitor | LYPLA1 inh | procasp3 activ | LYPLA2 inh | proCasp7 act | PC3 dual counter | PC7 dual conf
Cc1ccc(-n2c(C)cc(-c3csc(N)n3)c2C)cc1 | 26.7 | -3.3 | -11.7 | 1.8 | -8.8 | . | .
O=C(CSCc1ccc(Cl)cc1)N/N=C/c1ccc(OCC(=O)Nc2ccccc2)cc1 | -11.0 | -2.4 | 1.6 | -2.9 | 28.5* | 0.0 | 0.6
COc1ccc(-c2cc3nc(-c4ccccc4)cc(N4CCC(O)CC4)n3n2)cc1 | 28.4 | -11.1 | -2.4 | -19.9 | 32.4* | -0.8 | -5.5
CCc1cc(C=NC2CCCCC2)c(O)s1 | 14.5 | -1.6 | -10.9 | 6.6 | -2.1 | . | .
CCOC(=O)c1ccc(NC(=O)N2CCN(C(=O)C3CCCO3)CC2)cc1 (stereo not given) | 11.0 | 1.9 | -0.9 | 1.7 | 3.1 | . | .
CCOc1ccc(NC(=O)Cn2cc(C(=O)CC)c3ccccc32)cc1 | 2.9 | -3.6 | -6.5 | 2.5 | 2.9 | . | .
COc1cc2c(cc1OC)C1(C)N(CC2)C(C(C)=O)=NN1c1ccc(Cl)cc1 (stereo not given) | 9.5 | -1.5 | 28.4* | 0.1 | 36.9* | -27.8 | -36.0
COc1ccc(C(=O)COC(=O)c2ccc(-n3cnnn3)cc2)c(OC)c1 | -8.4 | -1.3 | 2.7 | 8.0 | -1.2 | . | .
Cc1ccc(C(C(=O)NC2CCCC2)N(Cc2ccc3c(c2)OCO3)C(=O)c2snc(C(N)=O)c2N)cc1 (stereo not given) | -2.5 | 2.2 | -2.8 | 1.1 | 5.3 | . | .
CC(Oc1ccc(F)cc1)C(=O)Oc1ccc(N(C)S(=O)(=O)c2ccccc2)cc1 (stereo not given) | 10.2 | 3.2 | -1.3 | 2.8 | -4.1 | . | .
COc1ccc(C2CC(c3ccccc3)=NN2c2ccc(S(N)(=O)=O)cc2)cc1OC (stereo not given) | 29.0 | 2.0 | 9.6 | 5.7 | 25.8* | -28.8 | -35.7
Cc1ccccc1-c1nc(CS(=O)(=O)CC(=O)NCCCN2C(C)CCCC2C)c(C)o1 (stereo not given) | 36.5 | -1.3 | -2.5 | 0.5 | 8.2 | . | .
OC[C@@H]1[C@@H](c2ccc(F)cc2)C(c2ccccc2)=NN1c1ccccc1 | . | . | 30.4* | . | 34.3* | -30.4 | -34.9
COc1ccc(-c2cc3nc(-c4ccccc4)cc(N4CCCC(O)C4)n3n2)cc1 (stereo not given) | 25.8 | -12.5 | 28.9* | -25.7 | 58.4* | -1.6 | -5.1
CCOc1cc(C2C(C(=O)OC)=CN(Cc3ccc(Cl)cc3)C=C2C(=O)OC)ccc1O | 29.6 | -0.5 | 27.4* | 1.4 | 56.1* | -1.5 | -2.6
c1ccc(C2=NN(c3ccccc3)CC2)cc1 | 7.7 | 0.7 | 36.5* | 4.2 | 38.7* | -29.8 | -34.5
O=C1[C@H]2C(c3ccccc3)=NN(c3ccccc3)[C@H]2C(=O)N1c1ccccc1 | 1.9 | -7.3 | 31.8* | -1.2 | 39.9* | -30.6 | -36.0
COc1ccc(Cl)cc1N=Cc1c(O)c2ccccc2oc1=O | 6.0 | -1.3 | 19.3 | 0.5 | 41.7* | -5.1 | -4.3
COc1cc(C2=Nc3c(c(C)nn3-c3ccccc3)P(=O)(N3CCOCC3)O2)cc(OC)c1OC (stereo not given) | 11.0 | -0.8 | -2.7 | -3.8 | -2.9 | . | .
NCCSc1c(-c2ccc(F)cc2)[nH]c2ccccc12 | 26.9 | -1.4 | 2.0 | -3.4 | 0.0 | . | .
O=C(CSc1nnc(CCc2ccccc2)n1-c1ccc(Cl)cc1)NCc1ccccc1 | 19.1 | 3.6 | 13.8 | 1.3 | 4.3 | . | .
CCN1CCN(CCCNC(=O)c2ccc(/C=C3/Oc4ccccc4N(Cc4cccc(C)c4)C3=O)cc2)CC1 | -90.8 | -17.8 | 8.1 | -28.2 | 27.5* | -28.6 | -35.5
COc1ccc(C(=O)C2CN(c3ccccc3)CC2c2ccc(Cl)cc2)cc1 (stereo not given) | -4.4 | 1.2 | 13.5 | 2.4 | 28.9* | 2.9 | 2.2
CC(C)OC(=O)CC(=O)CSc1nc2c(cc1C#N)CCCCC2 | 0.2 | 5.0 | 17.7 | 7.1 | 37.2* | -20.1 | -20.8
CCc1cc2c3c(c(=O)oc2cc1O)CCCC3 | -3.5 | -1.4 | 27.9* | -2.3 | 26.0* | -28.8 | -36.2
SMILES | PREPL inhibitor | LYPLA1 inh | procasp3 activ | LYPLA2 inh | proCasp7 act | PC3 dual counter | PC7 dual conf
NS(=O)(=O)c1ccc(N2N=C(c3ccccc3)CC2c2cccc(F)c2)cc1 (stereo not given) | 13.8 | -3.5 | 39.5* | 8.9 | 67.4* | -30.1 | -36.6
Cc1cc(C(=O)Nc2ccccc2C(=O)O)oc1C | 15.4 | 3.7 | -5.5 | 0.8 | -8.0 | . | .
COc1ccc(CC(=O)N2CCN(S(=O)(=O)c3ccc(Cl)s3)CC2)cc1 | 10.1 | 0.2 | 5.9 | 7.4 | 5.9 | . | .
O=C1Nc2ccccc2/C1=N\N=C\c1ccc(O)c(O)c1 | 2.0 | -3.6 | 3.5 | -3.8 | 0.3 | . | .
Cc1cccc(CN2CCN(CC(=O)NCc3cccs3)C2=O)c1 | 1.9 | 1.1 | 4.2 | 3.5 | -5.8 | . | .
OCCN1CCN(C(=S)Nc2ccccc2)CC1 | 4.3 | -1.2 | -3.1 | -4.6 | -10.4 | . | .
CCOc1ccccc1N=Cc1c(O)c2ccccc2oc1=O | -6.7 | -0.1 | 20.5 | 3.0 | 34.7* | -30.0 | -34.4
COCC(=O)Nc1cccc(Br)c1 | -3.8 | 0.9 | 4.7 | 2.7 | 26.1* | 2.5 | -2.5
C=CCSc1nnc(-c2cc3c(s2)-c2ccccc2CC3)o1 | -3.0 | -2.3 | 18.1 | -11.1 | 27.7* | -28.9 | -27.3
COc1cccc(NC(=O)CCC2CCN(C(=O)C3CC=CCC3)CC2)c1 (stereo not given) | 23.9 | 3.3 | 3.1 | 7.0 | 14.0 | . | .
O=C(Nc1cccc(O)c1)c1cccc(S(=O)(=O)N2CCCC2)c1 | -2.6 | -2.9 | -6.9 | -2.0 | 25.7* | 1.0 | 0.8
Fc1ccccc1COc1ccc(Br)cc1CNCc1cccnc1 | -20.9 | -1.7 | -9.7 | -1.4 | -0.3 | . | .
NS(=O)(=O)c1ccc(N2N=C(c3ccccc3)CC2c2ccccc2Br)cc1 (stereo not given) | . | . | 26.1* | . | 68.1* | -28.3 | -34.9
C=CCOC(=O)C1=C[C@H](c2cn(C(C)=O)c3ccccc23)C[C@H](OCc2ccc(CO)cc2)O1 | 27.5 | -5.8 | -8.4 | -3.5 | 0.9 | . | .
Cc1occc1-c1nnc(SCCCC(=O)c2ccc(F)cc2)n1C | -2.2 | 0.2 | 2.0 | 2.2 | 0.8 | . | .
Cc1cccc(S(=O)(=O)Nc2ccc(-c3nc4ccc(C)cc4s3)cc2)c1 | -19.1 | -28.8 | 23.4* | -27.5 | 43.4* | -27.0 | -32.4
COC(=O)CSc1nc(C)c(C(=O)Nc2ccccc2C)c(-c2ccc(Cl)cc2)c1C#N | -12.7 | -4.5 | 20.8 | -6.6 | 32.3* | 3.8 | -22.2
CCOc1ccc(NC(=O)CN(C)C(=O)CSCc2cccc(C)c2)cc1OCC | 13.2 | 1.9 | 1.4 | 3.0 | -0.1 | . | .

Compound activity deposited in PubChem by The Scripps Research Institute Molecular Screening Center.
